# Screening results from PubChem BioAssay.
# A selection: hits, their analogues and other compounds. The true share with any hit is near 1%.
# procasp3 activ – activators of human procaspase-3 D3A mutant, primary screen, biochemical, absorbance, PC-3 D3A mutant, single concentration. Caspase-3 (Homo sapiens), P42574. recombinant procaspase-3 D3A, Ac-DEVD-pNA absorbance 405 nm. activation, % at 8.5 µM. 330,000 compounds, 0.11% hits. AID 463141, 2010;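 active = activation above the mean of all tested compounds plus 3 SD, cut at about 21% in these data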;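 also: 0% = DMSO alone and 100% = DMSO wells spiked with extra 5 µM PC-3 D3A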
#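 Assay system: Procaspase-3 D3A mutant, all three cleavage aspartates alanine. Buffer or medium: Zinc-free HEPES saline buffer with Triton X-100. Times: 1 h compound preincubation, 2 h substrate hydrolysis at 25 °C. Measured by: 405 nm absorbance of p-nitroaniline, reads at 0 and 120 min. Read-out basis: percent activation relative to control range. Replicates: singlicate.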
# Fam108B inh – mouse Fam108B serine hydrolase inhibitors, primary screen, counter-screen for RBBP9 inhibitor project, biochemical, fluorescence polarization. recombinant Fam108B, FP-Rh probe fluorescence polarization. inhibition, % at 9.51 µM. 300,000 compounds, 0.33% hits. AID 1947, 2009;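 active = inhibition above the screen mean inhibition plus 3 SD, computed separately per campaign, cut at about 18% in these data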;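 also: inhibitors lower polarization as less probe binds the enzyme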
# PME-1 primary – PME-1 inhibitors via competitive probe labeling, primary screen, biochemical, fluorescence polarization, FP-Rh probe, HTS; inhibition, % at 5.9 µM; recombinant PME-1; AID 2130, 2009; 320,000 compounds, 0.53% hits;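 active = inhibition above the campaign mean of all compounds plus 3 SD, cut at about 26% in these data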;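 also: competitive labeling of PME-1 active site by serine hydrolase directed probe; 0% = PME-1 with DMSO and 100% = wells lacking PME-1 enzyme; inhibitors block probe labeling so polarization falls and inhibition rises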
# LYPLA1 counter – LYPLA1 inhibitors, primary screen, counter-screen for PME1 inhibitor project, biochemical, fluorescence polarization, FP-Rh probe ABPP; inhibition, % at 5.9 µM; 320,000 compounds, 0.16% hits; Acyl-protein thioesterase 1 (Homo sapiens), O75608; recombinant LYPLA1; AID 2174, 2009;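 active = inhibition above the mean of all tested compounds plus 3 SD, set per campaign, cut at about 14% in these data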;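 also: inhibitors block serine hydrolase probe labeling of LYPLA1 so polarization falls; 0% = enzyme with DMSO and 100% = wells lacking LYPLA1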
# LYPLA2 inh – LYPLA2 inhibitors, primary screen, counter-screen for PME1 inhibitor project, biochemical, fluorescence polarization, FP-Rh probe ABPP; AID 2177, 2009; 320,000 compounds, 0.38% hits; recombinant LYPLA2; inhibition, % at 5.9 µM;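 active = inhibition above the screen-wide mean plus 3 SD, limit set per campaign, cut at about 26% in these data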;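 also: 0% = LYPLA2 with DMSO and 100% = wells lacking LYPLA2 enzyme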
# Target sequence (O95372 whole entry, looked up): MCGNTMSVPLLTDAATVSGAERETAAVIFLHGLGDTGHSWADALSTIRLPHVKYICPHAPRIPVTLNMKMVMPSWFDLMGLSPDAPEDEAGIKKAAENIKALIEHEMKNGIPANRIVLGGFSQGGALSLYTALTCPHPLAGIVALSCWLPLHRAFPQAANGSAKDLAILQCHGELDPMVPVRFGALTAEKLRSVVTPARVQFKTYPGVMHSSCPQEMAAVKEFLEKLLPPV
# proCasp7 act – procaspase-7 activators, primary screen, counter-screen for procaspase-3 activator project, biochemical, absorbance, HTS, human; activation, % at 8.5 µM; recombinant procaspase-7, Ac-DEVD-pNA absorbance 405 nm; D23A/D198A/D206A triple mutant, cannot self-cleave; scale: DMSO 0, 5 µM enzyme 100; AID 463210, 2010; Caspase-7 (Homo sapiens), P55210; 330,000 compounds, 0.093% hits;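 active = percent activation above the screen-wide mean plus 3 SD, cut at about 25% in these data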
# Target sequence (P55210 whole entry D23A/D198A/D206A): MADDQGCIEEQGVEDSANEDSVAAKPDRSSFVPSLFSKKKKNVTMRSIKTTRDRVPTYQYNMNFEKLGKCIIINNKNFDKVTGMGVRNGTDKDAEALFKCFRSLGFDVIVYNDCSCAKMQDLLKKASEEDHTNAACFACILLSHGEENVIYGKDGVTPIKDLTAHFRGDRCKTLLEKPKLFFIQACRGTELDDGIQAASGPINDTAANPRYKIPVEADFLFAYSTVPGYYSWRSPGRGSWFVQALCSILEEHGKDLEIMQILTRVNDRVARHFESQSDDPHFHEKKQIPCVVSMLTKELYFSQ
#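 Material: Procaspase-7 triple mutant (PC-7 D3A) | Quantity: 2 µM procaspase-7 mutant as dispensed | Reagent: DEVD-pNA substrate | Times: 1 h preincubation, 2 h reaction | Technique: 405 nm absorbance of p-nitroaniline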
# LYPLA2 conf – LYPLA2 inhibitors, retest, confirmation, counter-screen for PME1 inhibitor project, biochemical, fluorescence polarization, FP-Rh probe ABPP; recombinant LYPLA2; shares compounds with LYPLA2 inh; inhibition, % at 5.9 µM; 1,100 compounds, 72% hits;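 active = mean inhibition across replicates above the hit cutoff set in the primary screen, cut at about 26% in these data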;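 also: blocked labeling of the enzyme by serine hydrolase FP-Rh probe lowers polarization; 0% = enzyme with DMSO and 100% = wells lacking LYPLA2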
# LYPLA2 gel ABPP – LYPLA2 inhibitors in proteome, late-stage follow-up, gel-based competitive ABPP, fluorescence, assay provider; rhLYPLA2 in mouse brain proteome, gel ABPP FP-Rh; inhibition, % at 20 µM; 150 compounds, 30% hits; shares compounds with LYPLA2 inh;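 active = inhibition of LYPLA2 enzyme probe labeling above about 50%, limit read from the data; inactive = inhibition below that limit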;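 also: loss of FP-Rh probe labeling of the LYPLA2 gel band measured as band density; 0% = DMSO only control band and 100% = blank gel background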
# proCasp7 act trip – procaspase-7 activators, counter-screen for procaspase-3 activator project, biochemical, absorbance, triplicate, human; AID 488941, 2010; activation, % at 8.5 µM; recombinant procaspase-7, Ac-DEVD-pNA absorbance; asp23/198/206-to-Ala mutant, cannot self-cleave; 210 tested, under 10 active; shares compounds with procasp3 activ;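 active = mean activation above a set limit taken from an earlier procaspase-7 screen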;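 also: 0% = DMSO wells and 100% = DMSO plus 5 µM procaspase-7 enzyme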
# proCasp3 confirm – activators of human procaspase-3 D3A mutant, confirmation, biochemical, absorbance, PC-3 D3A mutant, triplicate. shares compounds with procasp3 activ. recombinant PC-3 D3A, Ac-DEVD-pNA absorbance 405 nm; 100% is higher-enzyme control. activation, % at 8.5 µM. 210 compounds, 10% hits;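 active = mean activation above a set limit carried over from the earlier primary screen, cut at about 22% in these data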
# PC3 D3A act – procaspase-3 activators, counter-screen for dual procaspase-3/7 activator project, biochemical, absorbance, PC-3 D3A mutant, human. shares compounds with proCasp7 act. recombinant PC-3 D3A, Ac-DEVD-pNA absorbance 405 nm; aspartates 9, 28, 175 changed to alanine; 100% = enzyme control. activation, % at 8.5 µM. 290 tested, under 10 active. AID 493114, 2011;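 active = mean percent activation across triplicates above a set limit taken from the earlier primary procaspase-3 screen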;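 also: 0% = DMSO wells and 100% = DMSO wells with 5 µM added PC-3 D3A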
# Procasp7 act – activation of procaspase-7 enzyme – biochemical, absorbance, human, dual procaspase-3/-7 activator project, confirmation | shares compounds with proCasp7 act | recombinant procaspase-7, Ac-DEVD-pNA absorbance 405 nm; D23A/D198A/D206A mutant that cannot self-cleave | activation, % at 8.5 µM | 290 tested, under 10 active;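 active = mean activation above a set limit carried over from the earlier primary screen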;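 also: 0% = DMSO only and 100% = DMSO with added 5 µM PC-7 enzyme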
# * hit, by the source's call; . = no result shown.
SMILES,procasp3 activ,Fam108B inh,PME-1 primary,LYPLA1 counter,LYPLA2 inh,proCasp7 act,others
O=[N+]([O-])c1ccc(NCc2ccc(Cl)cc2)c2ccncc12,-3.1,4.6,6.7,3.2,33.3*,2.0,LYPLA2 conf=51.9*;LYPLA2 gel ABPP=49.0
CCN(CC)C(=O)c1ccc(NC(=S)NC(=O)CCc2ccccc2)cc1,-2.3,1.4,0.8,0.2,29.7*,7.5,LYPLA2 conf=20.6
CCC(C)OC(=O)c1c(N)n(Cc2cccs2)c2nc3ccccc3nc12 (stereo not drawn),22.5*,1.5,11.3,-6.8,-1.9,13.1,proCasp7 act trip=-19.0;proCasp3 confirm=-13.8
COc1ccc(N2C(=O)NC(=O)/C(=C\c3ccccc3[N+](=O)[O-])C2=O)cc1,-14.6,-6.6,-6.8,1.1,-1.2,-18.2,
C[N+]1(C)C2CCC1CC(OC(=O)c1ccccc1)C2 (stereo not drawn),1.8,4.2,2.5,5.0,26.1*,-5.8,LYPLA2 conf=1.5
CC(=O)OC1C=CC2[C@H]3Cc4ccc(O)c5c4[C@@]2(CCN3C)C1O5 (stereo partly drawn),5.6,.,.,.,.,2.2,
COc1cc(/C=C/c2nc3ccccc3c(=O)n2-c2ccccc2O)ccc1O,0.2,1.4,9.6,-3.4,-0.6,-7.8,
N#Cc1ccccc1Cn1cc(C(=O)c2ccco2)c2ccccc21,-1.3,1.6,5.4,-5.2,-3.5,6.2,
O=C(COc1ccc(Br)cc1)N1CCN(Cc2ccc3c(c2)OCO3)CC1,0.5,-0.6,0.6,6.1,32.2*,-2.7,LYPLA2 conf=24.6
O=C1/C(=C/c2ccccc2)C[C@@]2(O)[C@H]3Cc4ccc(O)c5c4[C@@]2(CCN3CC2CC2)C1O5 (stereo partly drawn),5.6,.,.,.,.,-0.4,
COc1ccc(-c2nc3ccc(C(=O)N4CCC5(CC4)OCCO5)cc3nc2-c2ccc(OC)cc2)cc1,29.8*,-7.4,-1.1,-6.5,-10.1,51.8*,PC3 D3A act=-28.0;Procasp7 act=-34.5
CCCNc1oc(-c2cccc3ccccc23)nc1C#N,33.0*,1.4,2.6,2.4,-4.2,32.1*,PC3 D3A act=-28.5;Procasp7 act=-36.4
Nc1c(C(=O)OCc2ccccc2)c2nc3ccccc3nc2n1Cc1cccs1,-1.3,-8.7,4.5,-20.0,-20.1,-5.8,
COc1ccc(-n2c(C)nc3cc(C(=O)N4CCC5(CC4)OCCO5)ccc32)cc1,-4.0,0.4,4.2,-0.3,-8.7,1.4,
CC(C)CCNC(=O)c1c(N)n(CC2CCCO2)c2nc3ccccc3nc12 (stereo not drawn),24.7*,-0.4,10.5,-0.5,8.3,19.9,proCasp7 act trip=-21.1;proCasp3 confirm=-11.1
COC(=O)C1=C(c2ccc(-c3ccccc3)c(F)c2)C[C@@H]2CC[C@H]1N2C(=O)NCCOc1ccccc1Cl,8.4,.,-12.5,-6.5,-6.3,-1.0,
CCC(C)NC(=O)c1c(N)n(Cc2ccc3c(c2)OCO3)c2nc3ccccc3nc12 (stereo not drawn),69.8*,-0.5,14.3,0.7,2.5,24.6,proCasp7 act trip=-20.4;proCasp3 confirm=-15.6
CCCCn1c(NS(=O)(=O)c2ccccc2)c(C(=O)OCC)c2nc3ccccc3nc21,-13.2,8.0,11.0,-1.0,5.6,-10.0,
NS(=O)(=O)c1ccc(N=Nc2c(O)[nH]c(=S)[nH]c2=O)cc1,-15.9,1.2,-0.9,-1.2,3.1,-15.6,
